We go through eleven compounds from ChEMBL document CHEMBL1123580, “Synthesis and biological properties of side-chain-modified bleomycins” (1987).

For assay [1], the system named is B16. Description: Effect on the survival of mouse B16 melanoma cells was determined at a dose of 100 ug/mL in vitro. Format: functional. Conditions: read-out: Survival. The essentials: (§1)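 B16 mouse melanoma cells from log-phase cultures seeded at 5 × 10^4 cells/mL in Dulbecco's modified Eagle medium with 10% newborn calf serum; after 24 h, exposed to agent (10 or 100 µg/mL) for 21 h, washed twice, fresh medium. Cells trypsinized and counted 48 h after start of incubation; viability by Trypan blue exclusion. Survival = T/C × 100 versus untreated control; mean of three samples.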

Assay [2] deals with B16. Description: Effect on the survival of mouse B16 melanoma cells was determined at a dose of 10 ug/mL in vitro. Format: functional. To be noted: read-out: Survival. The essentials: as §1

Turning to `Cc1c(N)nc(C(CC(N)=O)NCC(N)C(N)=O)nc1C(=O)NC(C(=O)NC(C)C(O)C(C)C(=O)NC(C(=O)NCCc1nc(-c2nc(C(=O)NCCC[S+](C)CC(=O)NC(C)C)cs2)cs1)C(C)O)C(O[C@@H]1O[C@H](CO)[C@@H](O)[C@@H](O)C1OC1O[C@@H](CO)C(O)[C@@H](OC(N)=O)[C@@H]1O)c1c[nH]cn1` (some centres not stated), the viability at 100 µg/mL in the assay with B16 [1] was determined as 23%. The viability at 10 µg/mL in the assay with B16 [2] came out at 41%.
The like results for `Cc1c(N)nc(C(CC(N)=O)NCC(N)C(N)=O)nc1C(=O)NC(C(=O)NC(C)C(O)C(C)C(=O)NC(C(=O)NCCc1nc(-c2nc(C(=O)NCCC[S+](C)CC(=O)N3CCOCC3)cs2)cs1)C(C)O)C(O[C@@H]1O[C@@H](CO)[C@@H](O)[C@@H](O)[C@@H]1O[C@H]1O[C@H](CO)[C@@H](O)[C@@H](OC(N)=O)[C@@H]1O)c1c[nH]cn1` (some centres not stated) were, in that order, 28% and 51%.
The like results for `Cc1c(N)nc(C(CC(N)=O)NCC(N)C(N)=O)nc1C(=O)NC(C(=O)NC(C)C(O)C(C)C(=O)NC(C(=O)NCCc1nc(-c2nc(C(=O)NCCC[S+](C)CC(=O)Nc3ccccc3)cs2)cs1)C(C)O)C(O[C@@H]1O[C@@H](CO)[C@@H](O)[C@@H](O)[C@@H]1O[C@H]1O[C@H](CO)[C@@H](O)[C@@H](OC(N)=O)[C@@H]1O)c1c[nH]cn1` (some centres not stated) were, in that order, 27% and 45%.
On to `CCOC(=O)C[S+](C)CCCNC(=O)c1csc(-c2csc(CCNC(=O)C(NC(=O)C(C)C(O)C(C)NC(=O)C(NC(=O)c3nc(C(CC(N)=O)NCC(N)C(N)=O)nc(N)c3C)C(O[C@@H]3O[C@@H](CO)[C@@H](O)[C@@H](O)[C@@H]3O[C@H]3O[C@H](CO)[C@@H](O)[C@@H](OC(N)=O)[C@@H]3O)c3c[nH]cn3)C(C)O)n2)n1` (some centres not stated), for which the viability at 100 µg/mL in the assay with B16 [1] came out at 27%. Also, the viability at 10 µg/mL with B16 [2] amounted to 43%.
`Cc1c(N)nc([C@H](CC(N)=O)NC[C@H](N)C(N)=O)nc1C(=O)N[C@H](C(=O)N[C@H](C)[C@@H](O)[C@H](C)C(=O)N[C@H](C(=O)NCCc1nc(-c2nc(C(=O)NCCC[S+](C)C)cs2)cs1)[C@@H](C)O)[C@@H](O[C@@H]1O[C@@H](CO)[C@@H](O)[C@H](O)[C@@H]1O[C@H]1O[C@H](CO)[C@@H](O)[C@H](OC(N)=O)[C@@H]1O)c1c[nH]cn1` [BLEOMYCIN A2]: the viability at 100 µg/mL in the assay with B16 [1] was 28%. In addition, the viability at 10 µg/mL in the assay on B16 [2] is 39%.
The like results for `Cc1c(N)nc(C(CC(N)=O)NCC(N)C(N)=O)nc1C(=O)NC(C(=O)NC(C)C(O)C(C)C(=O)NC(C(=O)NCCc1nc(-c2nc(C(=O)NCCC[S+](C)CC(N)=O)cs2)cs1)C(C)O)C(O[C@@H]1O[C@H](CO)[C@H](O)[C@@H](O)[C@@H]1O[C@H]1O[C@@H](CO)[C@@H](O)[C@H](OC(N)=O)[C@H]1O)c1c[nH]cn1` (some centres not stated) were, in that order, 21% and 38%.
The like results for `COc1ccc(NC(=O)C[S+](C)CCCNC(=O)c2csc(-c3csc(CCNC(=O)C(NC(=O)C(C)C(O)C(C)NC(=O)C(NC(=O)c4nc(C(CC(N)=O)NCC(N)C(N)=O)nc(N)c4C)C(O[C@@H]4O[C@@H](CO)[C@@H](O)[C@@H](O)[C@@H]4O[C@H]4O[C@H](CO)[C@@H](O)[C@@H](OC(N)=O)[C@@H]4O)c4c[nH]cn4)C(C)O)n3)n2)cc1` (some centres not stated) were, in that order, 28% and 40%.
Taken in the same sequence, the figures for `Cc1c(N)nc(C(CC(N)=O)NCC(N)C(N)=O)nc1C(=O)NC(C(=O)NC(C)C(O)C(C)C(=O)NC(C(=O)NCCc1nc(-c2nc(C(=O)NCCC[S+](C)CC(=O)NC3CC3)cs2)cs1)C(C)O)C(O[C@@H]1O[C@@H](CO)[C@@H](O)[C@@H](O)[C@@H]1O[C@H]1O[C@H](CO)[C@@H](O)[C@@H](OC(N)=O)[C@@H]1O)c1c[nH]cn1` (some centres not stated) were 28% and 38%.
For the compound `Cc1c(N)nc(C(CC(N)=O)NCC(N)C(N)=O)nc1C(=O)NC(C(=O)NC(C)C(O)C(C)C(=O)NC(C(=O)NCCc1nc(-c2nc(C(=O)NCCC[S+](C)CC(=O)N3CCCC3)cs2)cs1)C(C)O)C(O[C@@H]1O[C@@H](CO)[C@@H](O)[C@@H](O)[C@@H]1O[C@H]1O[C@H](CO)[C@@H](O)[C@@H](OC(N)=O)[C@@H]1O)c1c[nH]cn1` (some centres not stated), in the assay with B16 [1], the viability at 100 µg/mL came out at 29%. Further, the viability at 10 µg/mL in the assay with B16 [2] turned out to be 35%.
Regarding `Cc1c(N)nc(C(CC(N)=O)NCC(N)C(N)=O)nc1C(=O)NC(C(=O)NC(C)C(O)C(C)C(=O)NC(C(=O)NCCc1nc(-c2nc(C(=O)NCCC[S+](C)CC(=O)Nc3ccc([N+](=O)[O-])cc3)cs2)cs1)C(C)O)C(O[C@@H]1O[C@@H](CO)[C@@H](O)[C@@H](O)[C@@H]1O[C@H]1O[C@H](CO)[C@@H](O)[C@@H](OC(N)=O)[C@@H]1O)c1c[nH]cn1` (some centres not stated), in the assay on B16 [1], the viability at 100 µg/mL amounted to 30%. Further, the viability at 10 µg/mL in the assay with B16 [2] was 46%.
Taken in the same sequence, the figures for `Cc1c(N)nc(C(CC(N)=O)NCC(N)C(N)=O)nc1C(=O)NC(C(=O)NC(C)C(O)C(C)C(=O)NC(C(=O)NCCc1nc(-c2nc(C(=O)NCCC[S+](C)CC(=O)Nc3ccc4ccccc4c3)cs2)cs1)C(C)O)C(O[C@@H]1O[C@@H](CO)[C@@H](O)[C@@H](O)[C@@H]1O[C@H]1O[C@H](CO)[C@@H](O)[C@@H](OC(N)=O)[C@@H]1O)c1c[nH]cn1` (some centres not stated) were 32% and 48%.
